Source: article PMC3961596 (Advances in Therapy, 2014)

Legend:
[1] = Single ascending dose; assay type: in vivo, human; settings: for Cmax / Tmax / k el / Vd/F / half-life: human, plasma, po; for k el: λz
Procedure, shortened: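 Healthy Japanese men received a single oral dose (1–25 mg) or placebo with 200 mL water under fasting conditions. The 5 mg group was redosed preprandially 8 days later, followed by a standardized ~630 kcal meal. Plasma and urine were collected to 48 h (96 h at 15 and 25 mg) and assayed by HPLC–MS/MS (urine LLOQ 0.5 ng/mL). Analysis was noncompartmental: AUClast by trapezoidal rule, AUCinf extrapolated. Dose proportionality used a power model; food effect used preprandial/fasting geometric mean ratios with 90% CI (mixed model).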

[2] = 7-day multiple ascending dose; assay type: in vivo, human; settings: for mean daily urinary luseogliflozin excretion rate (% of daily dose): Days 1–7, range; for mean urinary luseogliflozin excretion rate: Days 1–11 (96 h after the last administration); for AUC / AUC(0-inf): po
Procedure, shortened: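 In healthy Japanese men, 5 or 10 mg/day or placebo was given orally for 7 days with 200 mL water just before breakfast, with a standardized ~630 kcal meal on Days 1 and 7. Heparin plasma was sampled to 12 h after the first dose, predose on Days 2–7, and to 96 h after the last dose. Plasma and urine were assayed by HPLC–MS/MS, and parameters derived noncompartmentally (AUCinf Day 1, AUC0–24 Day 7); accumulation was assessed by comparing these.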

[3] = test system: urinary glucose excretion; test: SAD study: urinary glucose excretion; assay type: in vivo, human
Procedure, shortened: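 After a single oral fasting dose (1–25 mg) or placebo, urine was pooled over 24 h predose and over intervals from 0–2 to 24–48 h post-dose, extended to 96 h for 15 and 25 mg. Aliquots were kept at 4 °C, and glucose was measured on an automated analyzer. UGE (g) was computed per collection period and as 24-h cumulative.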

[4] = test system: urinary glucose excretion; test: MAD study: urinary glucose excretion; assay type: in vivo, human; settings: for mean daily UGE (range): administration days 1–7
Procedure, shortened: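 Subjects took 5 or 10 mg/day or placebo orally for 7 days before breakfast. Urine was pooled over 24 h predose, over 2-h intervals to 16 h and 16–24 h on Days 1 and 7, and every 24 h on other days through Day 14. Glucose was measured on an automated analyzer; daily and 24-h cumulative UGE (g) were derived. Groups were compared with placebo by ANCOVA, with baseline glucose as covariate.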

[5] = test system: plasma glucose; test: Plasma glucose concentrations in the SAD and MAD studies; assay type: in vivo, human; settings: healthy subjects, vs placebo
[6] = test system: healthy male Japanese subjects; test: Assessment of safety in the SAD and MAD studies; assay type: in vivo, human
[7] = test system: SGLT2; settings: read-out: 50% inhibitory concentration (IC50) for SGLT2; cited from earlier work
[8] = test system: SGLT1; settings: cited from earlier work
[9] = animal study; cited from earlier work
[10] = SAD, 5 mg, N = 8, estimated value (90% CI)
[11] = both studies (SAD 1–25 mg, MAD 5 or 10 mg/day 7 days)

Question: Which results are given for CCOc1ccc(Cc2cc([C@@H]3S[C@H](CO)[C@@H](O)[C@H](O)[C@H]3O)c(OC)cc2C)cc1 [luseogliflozin, (1S)-1,5-anhydro-1-[5-(4-ethoxybenzyl)-2-methoxy-4-methylphenyl]-1-thio-D-glucitol]?
Answer: effect of food on pharmacokinetics ([1]; SAD, 5 mg preprandial vs fasting): food had little effect on luseogliflozin pharmacokinetics; AUCinf ratio preprandial/fasting [1, 10]: 105 (101–110) %; AUClast ratio preprandial/fasting [1, 10]: 105 (101–109) %; C max ratio preprandial/fasting [1, 10]: 107 (89.9–127) %; mean plasma concentration as % of C max ([1]; SAD, by 48 h after administration): 2–3%; dose proportionality ([1]; SAD, dose range 1–25 mg): dose proportionality was observed; mean urinary luseogliflozin excretion rate (% of each dose) ([1]; SAD, single administration, fasting, range over doses): 3.36–4.40%; CL/F ([1]; SAD, single oral 1 mg, fasting, N = 3, mean ± SD): 3.02 ± 0.489 L/h; CL/F ([1]; SAD, single oral 3 mg, fasting, N = 8, mean ± SD): 3.16 ± 0.744 L/h; CL/F ([1]; SAD, single oral 5 mg, fasting, N = 8, mean ± SD): 2.80 ± 0.465 L/h; CL/F ([1]; SAD, single oral 5 mg, preprandial, N = 8, mean ± SD): 2.64 ± 0.362 L/h; CL/F ([1]; SAD, single oral 9 mg, fasting, N = 8, mean ± SD): 2.98 ± 0.326 L/h; CL/F ([1]; SAD, single oral 15 mg, fasting, N = 8, mean ± SD): 2.99 ± 0.483 L/h; CL/F ([1]; SAD, single oral 25 mg, fasting, N = 8, mean ± SD): 2.99 ± 0.436 L/h; Cmax ([1]; 1 mg): 38.2 ± 4.86 ng/mL; Tmax ([1]; 1 mg): 0.667 ± 0.289 h; k el ([1]; 1 mg, SAD, single oral 1 mg, fasting, N = 3, mean ± SD): 1.85e-05 s⁻¹; Cmax ([1]; 3 mg): 116 ± 24.6 ng/mL; Tmax ([1]; 3 mg): 0.75 ± 0.267 h; k el ([1]; 3 mg, SAD, single oral 3 mg, fasting, N = 8, mean ± SD): 2.11e-05 s⁻¹; Cmax ([1]; 5 mg): 187 ± 27.3 ng/mL; Tmax ([1]; 5 mg): 1.06 ± 0.496 h; Vd/F ([1]; 5 mg): 38.9 ± 4.97 L; half-life ([1]; 5 mg): 10.3 ± 1.02 h; k el ([1]; 5 mg, SAD, single oral 5 mg, fasting, N = 8, mean ± SD): 2.01e-05 s⁻¹; Cmax ([1]; 9 mg): 312 ± 45.2 ng/mL; Tmax ([1]; 9 mg): 1.25 ± 0.598 h; k el ([1]; 9 mg, SAD, single oral 9 mg, fasting, N = 8, mean ± SD): 1.96e-05 s⁻¹; Vd/F ([1]; 15 mg): 60.5 ± 31 L; half-life ([1]; 15 mg): 13.8 ± 5.76 h; k el ([1]; 15 mg, SAD, single oral 15 mg, fasting, N = 8, mean ± SD): 1.57e-05 s⁻¹; Vd/F ([1]; 25 mg): 54.7 ± 13.7 L; k el ([1]; 25 mg, SAD, single oral 25 mg, fasting, N = 8, mean ± SD): 1.56e-05 s⁻¹; Tmax ([1]; male): 0.667 to 2.25 h; half-life ([1]; male): 9.23 to 13.8 h; Vd/F ([1]; male, 1 mg): 45.3 ± 6.88 L; half-life ([1]; male, 1 mg): 10.4 ± 0.552 h; Vd/F ([1]; male, 3 mg): 41.4 ± 7.17 L; half-life ([1]; male, 3 mg): 9.23 ± 0.95 h; Cmax ([1]; male, 5 mg): 205 ± 53.5 ng/mL; Tmax ([1]; male, 5 mg): 0.75 ± 0.535 h; Vd/F ([1]; male, 5 mg): 38.7 ± 4.11 L; half-life ([1]; male, 5 mg): 9.72 ± 1.17 h; Vd/F ([1]; male, 9 mg): 42.4 ± 5.4 L; Cmax ([1]; male, 15 mg): 544 ± 143 ng/mL; Cmax ([1]; male, 25 mg): 721 ± 123 ng/mL; mean daily urinary luseogliflozin excretion rate (% of daily dose) ([2]; MAD, 5 mg): 3.74–4.69%; mean urinary luseogliflozin excretion rate ([2]; MAD, 5 mg): 4.58%; CL/F ([2]; MAD, 5 mg/day oral before breakfast, Day 1, N = 8, mean ± SD): 2.72 ± 0.648 L/h; CL/F ([2]; MAD, 5 mg/day oral before breakfast, Day 7, N = 8, mean ± SD): 2.61 ± 0.537 L/h; mean daily urinary luseogliflozin excretion rate (% of daily dose) ([2]; MAD, 10 mg): 3.58–4.23%; mean urinary luseogliflozin excretion rate ([2]; MAD, 10 mg): 4.12%; CL/F ([2]; MAD, 10 mg/day oral before breakfast, Day 1, N = 8, mean ± SD): 3.05 ± 0.628 L/h; CL/F ([2]; MAD, 10 mg/day oral before breakfast, Day 7, N = 8, mean ± SD): 3.00 ± 0.612 L/h; accumulation potential ([2]; MAD, 7 days, AUCinf Day 1 vs AUCτ Day 7): No accumulation potential; trough concentrations, steady state ([2]; MAD, value just before each administration): reached a steady state by Day 7; AUC ([2]; human, plasma, 5 mg/day): 1980 ng·h/mL; AUC(0-inf) ([2]; human, plasma, 5 mg/day): 1930 ng·h/mL; AUC ([2]; human, plasma, 10 mg/day): 3470 ng·h/mL; AUC(0-inf) ([2]; human, plasma, 10 mg/day): 3430 ng·h/mL; half-life ([2]; male, human, plasma, oral, mean T 1/2 after 7-day repeat administration (range), MAD, 5 and 10 mg/day, Day 7): 9.14 to 10.7 h; increase in 24-h UGE between 1 and 5 mg [3]: 2.7 fold; increase in 24-h UGE from 5 to 25 mg [3]: 1.4 fold; maximum of mean UGE for 24 h [3]: approximately 70 g; mean UGE for 24 h after administration ([3]; 1 mg): 18.9 g; mean UGE from 24 to 48 h after administration ([3]; 1 mg): 2.53 g; mean UGE for 24 h after administration ([3]; 3 mg): 36.8 g; mean UGE from 24 to 48 h after administration ([3]; 3 mg): 12.5 g; mean UGE for 24 h after administration ([3]; 5 mg): 50.2 g; mean UGE from 24 to 48 h after administration ([3]; 5 mg): 21.3 g; mean UGE for 24 h after administration ([3]; 9 mg): 54.3 g; mean UGE from 24 to 48 h after administration ([3]; 9 mg): 37.5 g; mean UGE for 24 h after administration ([3]; 15 mg): 60.7 g; mean UGE from 24 to 48 h after administration ([3]; 15 mg): 48.4 g; mean UGE for 24 h after administration ([3]; 25 mg): 70.9 g; mean UGE from 24 to 48 h after administration ([3]; 25 mg): 62.7 g; mean daily UGE on Day 7 ([4]; 5 mg): 58.0 g; mean daily UGE (range) ([4]; 5 mg): 57.2 to 65.5 g; mean daily UGE on Day 7 ([4]; 10 mg): 62.7 g; mean daily UGE (range) ([4]; 10 mg): 62.7 to 76.9 g; mean daily UGE after the last administration ([4]; both 5 and 10 mg doses): about 60 g; effect on fasting plasma glucose levels [5]: did not produce clinically significant decreases in fasting plasma glucose levels; changes in renal function test values, blood and urine electrolytes, body weight, vital signs, electrocardiography ([6]; MAD): no clinically significant changes; severity of AEs ([6]; MAD): mild and reversible; AE diarrhoea ([6]; MAD, 10 mg): 1 subject; AE occult blood positive ([6]; MAD, 10 mg): 1 subject; subjects with AEs ([6]; MAD, 16 subjects received luseogliflozin): 2 subjects; Escherichia coli and Klebsiella oxytoca in urine ([6]; MAD, after drug administration): less than 10^3 colony forming units/mL; changes in renal function test values, blood and urine electrolytes ([6]; SAD): no clinically significant changes; severity of AEs ([6]; SAD): mild, reversible, and did not appear to be dose-related; AE occult blood positive ([6]; SAD, 3 mg): 2 subjects; AE beta 2 microglobulin urine increased ([6]; SAD, 9 mg): 1 subject; AE diarrhoea ([6]; SAD, 25 mg): 1 subject; AE urethritis ([6]; SAD, 25 mg): 1 subject; subjects with AEs ([6]; SAD, 43 subjects received luseogliflozin): 7 subjects; hypoglycemia [6, 11]: no cases of hypoglycemia; serious AEs or AEs leading to discontinuation [6, 11]: no serious AEs or AEs leading to discontinuation were observed; IC50 [7]: 2.26 nM; selectivity: SGLT2 IC50 lower than IC50 for SGLT1 [8]: 1,765 fold; concentration in the kidney vs plasma [9]: higher concentration in the kidney than in the plasma
